High-throughput results (PubChem)
Compounds with a hit are over-represented: about 3.7% of the library has one in this group of screens.
Granule exo inh – blocks lytic granule exocytosis. TALL-104 LAMP-1 surface exposure, flow cytometry; cells stimulated with thapsigargin and PMA. inhibition, % at 10 µM. hit rate 0.66% among 360,000. AID 651702;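 active means inhibition above about 55%, limit read from the data; inconclusive means no clear call, values can overlap the other calls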
Myeloid diff 2 – myeloid differentiation induction. ER-HoxA9 myeloid progenitors, lysozyme-GFP differentiation, flow cytometry. calls only at 10 µM. hit rate 1% among 360,000;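 active means normalized GFP-positive differentiation at or above the plate's own cutoff, the solvent-only control mean plus 3 SD; inconclusive means no clear call, values can overlap the other calls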;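 further: cells exposed to compound for four days before flow analysis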
EBI2 block – antagonists of human EBI2 receptor; P32249; inhibition, % at 5 µM; AID 651636; EBI2 beta-arrestin recruitment, luminescence, 7a,25-OHC stimulated; hit rate 0.81% among 360,000; in the data active means inhibition above about 38%;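 further: enzyme fragment complementation signal reports receptor beta-arrestin coupling in cells; 0% = agonist plus DMSO wells and 100% = wells without agonist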
Target sequence (P32249 whole entry, looked up, the tested form may be a part): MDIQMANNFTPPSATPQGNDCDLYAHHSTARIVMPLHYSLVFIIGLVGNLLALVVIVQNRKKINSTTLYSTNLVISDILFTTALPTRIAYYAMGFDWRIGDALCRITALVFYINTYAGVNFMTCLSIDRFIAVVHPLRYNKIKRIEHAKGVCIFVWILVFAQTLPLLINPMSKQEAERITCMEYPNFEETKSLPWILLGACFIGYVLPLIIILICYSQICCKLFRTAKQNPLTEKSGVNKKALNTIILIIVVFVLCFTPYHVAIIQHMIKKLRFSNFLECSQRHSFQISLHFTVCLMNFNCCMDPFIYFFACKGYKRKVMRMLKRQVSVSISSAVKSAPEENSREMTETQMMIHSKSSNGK
MC4R antagonist – blocks human MC4R cAMP signaling. inhibition, % at 6.5 µM. MC4R-expressing cells, MTII-stimulated cAMP, LANCE TR-FRET. hit rate 0.48% among 360,000;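 active means inhibition above its plate's cutoff, the mean of tested wells on that plate plus 3 SD, cut at about 29% in these data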;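 further: 0% = Melanotan II alone and 100% = Melanotan II plus saturating MCL0020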
Target sequence (P32245 whole entry, looked up): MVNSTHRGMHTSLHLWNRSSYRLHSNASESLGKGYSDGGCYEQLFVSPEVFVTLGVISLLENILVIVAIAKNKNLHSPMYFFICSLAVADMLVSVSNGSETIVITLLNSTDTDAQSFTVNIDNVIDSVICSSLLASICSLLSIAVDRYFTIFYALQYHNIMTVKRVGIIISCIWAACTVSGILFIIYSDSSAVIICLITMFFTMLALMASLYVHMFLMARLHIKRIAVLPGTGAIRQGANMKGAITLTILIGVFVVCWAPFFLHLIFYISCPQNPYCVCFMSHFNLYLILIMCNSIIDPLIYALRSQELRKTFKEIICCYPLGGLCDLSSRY
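Material: human MC4R-expressing U2OS cells. Probe or stimulus: Melanotan II challenge. Dosing: 6.5 µM single dose. Times: 30-min compound, 1-h challenge, 1-h detection, room temperature. Technique: TR-FRET with Eu-cAMP and labeled anti-cAMP, 671 nm. Replication: singlicate.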
MC4R barr agon – activates human MC4R beta-arrestin recruitment. hit rate 0.98% among 360,000. P32245. activation, % at 8.9 µM. U2OS MC4R beta-arrestin complementation, luminescence; percent of melanotan II response, DMSO zero;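 active means activation above a per-plate cutoff, the mean activation of sample wells on that plate plus 3 SD, cut at about 8% in these data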
EBI2 antag conf – confirmation of human EBI2 receptor antagonists; shares compounds with EBI2 block; EBI2 beta-arrestin luminescence, 7a,25-OHC antagonism; inhibition, % at 5 µM; hit rate 29% among 2,400;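 active means inhibition of at least 50%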
EBI2 ag – counter-screen for EBI2 antagonists: EBI2 agonist activity; 2,400 tested, under 10 active; EBI2-expressing cells, agonist mode, luminescence, 60 min; 0% vehicle, 100% 7α,25-dihydroxycholesterol control; shares compounds with EBI2 block; activation, % at 5 µM; AID 652000;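 active means activation of at least 50%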
bGal cs – counter-screen for EBI2 antagonists: E. coli beta-galactosidase inhibition. purified beta-galactosidase, luminescent Galacton Star, 15 min. inhibition, % at 5 µM. shares compounds with EBI2 block. AID 652176. hit rate 1% among 2,400;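 active means replicate-average signal at least 3 plate SD below neutral wells, shown as high inhibition, flagging enzyme-inhibiting false positives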;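 further: 0% = DMSO wells with enzyme and 100% = wells lacking enzyme; higher means stronger loss of beta-gal luminescence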
* marks the source's active call; other numbers are inactive results; i = inactive; ? = inconclusive; . = no result given.

SMILES | Granule exo inh | Myeloid diff 2 | EBI2 block | MC4R antagonist | MC4R barr agon | EBI2 antag conf | EBI2 ag | bGal cs
CCOc1ccc(NS(=O)(=O)c2ccc(C(=O)N(C)Cc3cccc(OC)c3OC)cc2)cc1 | 1 | i | 0 | -2 | -3 | . | . | .
Cc1occc1-c1nnc(SCC(=O)NCCc2ccccc2)n1Cc1ccccc1 | 0 | i | 90* | 4 | -2 | 78* | 1 | 6
CCOC(=O)N1CCN(C(=O)c2cc3c(=O)[nH]c4ccccc4c3s2)CC1 | 2 | i | 77* | 2 | -2 | 70* | -1 | 6
Cc1cc2c(cc1C)-c1c(ssc1=Nc1ccc(S(N)(=O)=O)cc1)C(C)(C)N2 | 67* | i | 53* | 16 | -2 | 58* | -1 | -10
CCCC(=O)N1CCC1(C)C(=O)NS(=O)(=O)c1cc2c(cc1C)CCCS2(=O)=O (stereo not given) | -1 | i | 0 | 7 | -2 | . | . | .
O=C(COc1ccc(Br)cc1)Nc1ccc(S(=O)(=O)Nc2ccccn2)cc1 | -8 | i | 43* | 4 | -3 | 25 | -1 | -10
COc1ccc(-c2cn(Cc3cccc(OC)c3)nn2)cc1 | 0 | i | 43* | -6 | 1 | 22 | 1 | 2
Nc1ncnc2c1ncn2[C@@H]1O[C@H](C(=O)NS(=O)(=O)c2cccs2)[C@@H](O)[C@H]1O | 3 | i | -11 | . | . | . | . | .
CCCCCCNC(=O)O[C@H]1C[C@H](C(=O)OC)[C@H](C(=O)OC)C2CN(S(=O)(=O)c3ccc(C)cc3)C[C@@]21O (stereo not given in full) | 0 | i | 3 | 0 | -2 | . | . | .
COc1ccc(OCC(=O)N2CCN(C(=O)c3cccc4ccccc34)CC2)cc1 | 4 | i | 70* | 3 | -1 | 38 | -1 | -13
Clc1ccc(CN(CC2CCCO2)C(c2cccs2)c2nnnn2C2CCCC2)cc1 (stereo not given) | 17 | i | 49* | 11 | 0 | 4 | -1 | -13
CC(=O)Nc1ccc(S(=O)(=O)Nc2nc3ccccc3nc2Nc2ccc(O)cc2)cc1 | 9 | i | -4 | -1 | -1 | . | . | .
NC(=O)CC(NC(=O)c1ccccc1)c1ccc(NCCc2ccc(F)cc2)c([N+](=O)[O-])c1 (stereo not given) | -3 | i | -1 | 16 | 2 | . | . | .
COC(=O)c1ccc2[nH]c3c(c2c1)CC(C)CC3 (stereo not given) | 29 | i | 50* | -7 | 2 | 44 | -1 | -12
O=C(COc1ccccc1)N1CCN(S(=O)(=O)c2ccc(Br)cc2)CC1 | -5 | i | 64* | 7 | -2 | 38 | 0 | -15
CCOc1ccc(N(CC(=O)NCCOc2ccc(C)cc2)S(=O)(=O)c2ccccc2)cc1 | 0 | i | 91* | 4 | 1 | 65* | 2 | 4
COC(=O)c1sc(N2C(=O)C(O)=C(C(=O)c3ccc(C)o3)C2c2ccco2)nc1C (stereo not given) | -4 | i | -3 | 6 | -3 | . | . | .
Cc1cc(C)nc(N/N=C/C2=C(O)CC(c3ccc(F)cc3)CC2=O)n1 (stereo not given) | 10 | i | 57* | -3 | -6 | 67* | -5 | -5
CN1CCN(C(=O)/C=C/c2ccc(Cl)c(Cl)c2)CC1 | -5 | i | 92* | -2 | -2 | 61* | 2 | 4
O=C(COc1ccc(S(=O)(=O)N2CCOCC2)cc1Cl)N1CCCC1 | -4 | i | 0 | 7 | 0 | . | . | .
CCSc1nnc(SCC(=O)Nc2cc(C)on2)s1 | 1 | i | -1 | 9 | 1 | . | . | .
CN(C)CCNC(=O)c1cccc(-c2cccc3nncn23)c1 | -4 | i | -7 | -3 | -1 | . | . | .
CC1CCN(C2=NC(=O)/C(=C/c3cn(-c4ccccc4)nc3-c3cccc(S(=O)(=O)N(C)C)c3)S2)CC1 | 0 | i | 48* | 8 | -3 | 40 | -1 | -14
Brc1ccc(OCc2nnc(SCC3CCCCC3)o2)cc1 | 0 | i | 69* | 6 | -3 | 27 | 1 | -6
C/C(=N\NC(=O)COc1ccccc1-c1ccccc1)c1cccnc1 | -6 | i | 2 | -2 | -2 | . | . | .
SMILES | Granule exo inh | Myeloid diff 2 | EBI2 block | MC4R antagonist | MC4R barr agon | EBI2 antag conf | EBI2 ag | bGal cs
CCN1CCN(c2ccc(S(=O)(=O)N3CCCCC3)cc2NC(=O)/C=C/c2ccc(OC)c(OC)c2)CC1 | 17 | i | -3 | -4 | 0 | . | . | .
Cc1[nH]c2ccc(C(=O)N3CCN(c4ccc(F)cc4)CC3)cc2c1C | -9 | i | 78* | 2 | 4 | 72* | 1 | 11
Cc1ccc(SCC(=O)NCCC2=CCCCC2)cc1 | 1 | i | 38* | -2 | 0 | 31 | 2 | 0
O=C(O)c1ccccc1C(=O)Nc1ccccc1NC(=O)c1ccccc1C(=O)O | -5 | i | -8 | 18 | 1 | . | . | .
Fc1ccc2[nH]c3c(c2c1)CN(C(=S)NCc1ccccc1)CC3 | 27 | i | 4 | 0 | 2 | . | . | .
CCN(Cc1nc(-c2ccc(OC)cc2)no1)C(=O)c1ccoc1C | -3 | . | 0 | 2 | -1 | . | . | .
O=C(CN1CCN(S(=O)(=O)c2ccc(Br)cc2)CC1)N/N=C/c1ccncc1 | 2 | i | 54* | 24 | 2 | 32 | 0 | 7
COc1cc(/C=C/C(=O)N2CCN(Cc3ccccc3)CC2)cc(OC)c1OC | -1 | i | 61* | 16 | 3 | 27 | 1 | 7
O=C(CSc1ncnc2c1cnn2-c1ccccc1)NCC1CCCO1 (stereo not given) | -3 | i | -5 | -2 | -1 | . | . | .
C=CCNC(=O)NC(=O)COC(=O)/C(C#N)=C/c1ccc(OC)cc1 | 0 | i | -2 | 14 | 0 | . | . | .
Cc1noc(C)c1C(=O)N1CCN(C(=O)c2sc3cc(Cl)ccc3c2Cl)CC1 | 3 | i | 42* | 13 | -3 | 14 | -1 | -8
NC(=O)c1ccccc1NC(=O)CN1CCN(Cc2ccc(Cl)cc2Cl)CC1 | -2 | i | 0 | 11 | -3 | . | . | .
O=C(/C=C/c1ccccc1)N1CCCN(C(=O)/C=C/c2ccccc2)CC1 | -2 | i | 79* | 3 | -3 | 53* | -1 | -13
COc1ccc(/C=N/Nc2cc(C)nc(-n3nc(C)cc3C)n2)cc1 | 4 | i | 49* | -5 | -2 | 53* | 0 | 4
O=C1OCCC1Sc1nnc(-c2ccccc2Cl)n1Cc1ccccc1 (stereo not given) | 7 | i | 53* | -8 | -3 | 12 | 0 | -7
COc1cc(C(=O)N(c2ccc(C)c(C)c2)C2C=CS(=O)(=O)C2)cc(OC)c1OC (stereo not given) | 0 | i | -5 | 13 | -3 | . | . | .
O=S(=O)(c1c(F)cccc1F)C1CCN(S(=O)(=O)c2ccc3c(c2)OCCO3)CC1 | 16 | i | -6 | -4 | -1 | . | . | .
